Source: ChEMBL document CHEMBL1143237, “Sulfonamide-1,2,4-triazole derivatives as antifungal and antibacterial agents: synthesis, biological evaluation, lipophilicity, and conformational studies” (Bioorg Med Chem, 2008)
Converted amounts (≈) assume the structure as drawn.

Tests used:
Trichoderma viride = test: Antifungal activity against Trichoderma viride IAM 5061 after 72 hrs by microdilution test; assay type: functional
Summary of the method: (§1)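 Modified microdilution in malt broth. Spores were washed from malt agar with sterile 0.85% saline containing 0.1% Tween 80 and adjusted to about 1.0 × 10⁵ per well. Compounds were dissolved in DMSO and tested at […] µg/ml. Incubation 72 h at 28 °C. MIC is the lowest concentration with no visible growth under a binocular microscope. MFC by 2 µl subculture and a further 72 h at 28 °C.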

Enterobacter cloacae = test: Antibacterial activity against Enterobacter cloacae after 24 hrs by microdilution test; assay type: functional
Summary of the method: (§2)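 Broth microdilution in LB medium in 96-well plates. Inoculum 1.0 × 10⁴ CFU per well, from a suspension set to 1.0 × 10⁵ CFU/ml in sterile saline. Compounds at […] µg/ml. Incubation 24 h at 28 °C. MIC is the lowest concentration with no visible growth under a binocular microscope. MBC by subculturing 2 µl into fresh broth for a further 72 h. OD540 read against blank. DMSO negative control.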

Salmonella enteritidis = test: Antibacterial activity against Salmonella enteritidis ATCC 13076 after 24 hrs by microdilution test; assay type: functional, Salmonella enterica subsp. enterica serovar Enteritidis; settings: Salmonella enterica, ATCC 13076, 24 h; summary of the method: as §2
Escherichia coli = test: Antibacterial activity against Escherichia coli ATCC 35210 after 24 hrs by microdilution test; assay type: functional; settings: ATCC 35210, 24 h; summary of the method: as §2
Aspergillus versicolor = test: Antifungal activity against Aspergillus versicolor ATCC 11730 after 72 hrs by microdilution test; assay type: functional; settings: ATCC 11730, 72 h; summary of the method: as §1
Micrococcus luteus = test: Antibacterial activity against Micrococcus flavus ATCC 10240 after 24 hrs by microdilution test; assay type: functional; settings: ATCC 10240, 24 h; summary of the method: as §2
Aspergillus niger = test: Antifungal activity against Aspergillus niger ATCC 6275 after 72 hrs by microdilution test; assay type: functional; settings: ATCC 6275, 72 h; summary of the method: as §1
Talaromyces funiculosus = test: Antifungal activity against Penicillium funiculosum ATCC 36839 after 72 hrs by microdilution test; assay type: functional; settings: ATCC 36839, 72 h; summary of the method: as §1
Aspergillus ochraceus = test: Antifungal activity against Aspergillus ochraceus ATCC 12066 after 72 hrs by microdilution test; assay type: functional; settings: ATCC 12066, 72 h; summary of the method: as §1
[1] = Partition coefficient, log P of the compound; assay type: physicochemical; settings: octanol/water
Summary of the method: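 Calculated, not measured: AlogP, IAlogP, ClogP, Cosmo logP, mlogP, Kowwin and XlogP were computed and averaged.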

Bacillus cereus = test: Antibacterial activity against Bacillus cereus ATCC 10907 after 24 hrs by microdilution test; settings: ATCC 10907, 24 h
[2] = tested on: Staphylococcus epidermidis; test: Antibacterial activity against Staphylococcus epidermidis ATCC 12228 after 24 hrs by microdilution test; assay type: functional; settings: ATCC 12228, 24 h; summary of the method: as §2
Aspergillus flavus = test: Antifungal activity against Aspergillus flavus ATCC 9643 after 72 hrs by microdilution test; assay type: functional; settings: ATCC 9643, 72 h; summary of the method: as §1
Salmonella typhimurium = test: Antibacterial activity against Salmonella Typhimurium ATCC 13311 after 24 hrs by microdilution test; assay type: functional, Salmonella enterica subsp. enterica serovar Typhimurium; settings: Salmonella enterica, ATCC 13311, 24 h; summary of the method: as §2

Compound | MFC (Trichoderma viride) [µg/mL] | MIC (Trichoderma viride) [µg/mL] | MBC (Enterobacter cloacae) [µg/mL] | MIC (Enterobacter cloacae) [µg/mL] | MBC (Salmonella enteritidis) [µg/mL] | MIC (Salmonella enteritidis) [µg/mL] | MBC (Escherichia coli) [µg/mL] | MIC (Escherichia coli) [µg/mL] | MFC (Aspergillus versicolor) [µg/mL] | MIC (Aspergillus versicolor) [µg/mL] | MBC (Micrococcus luteus) [µg/mL] | MIC (Micrococcus luteus) [µg/mL] | MFC (Aspergillus niger) [µg/mL] | MIC (Aspergillus niger) [µg/mL] | MBC (Bacillus cereus) [µg/mL] | MIC (Bacillus cereus) [µg/mL] | MBC [2] [µg/mL] | MIC [2] [µg/mL] | MBC (Salmonella typhimurium) [µg/mL] | MIC (Salmonella typhimurium) [µg/mL] | also measured
COc1cc(Cc2n[nH]c(=S)n2-c2ccccc2)c(S(=O)(=O)N2CCOCC2)cc1OC | 150 (≈ 315 µM) | 100 (≈ 210 µM) | 100 (≈ 210 µM) | 100 (≈ 210 µM) | 150 (≈ 315 µM) | 150 (≈ 315 µM) | 150 (≈ 315 µM) | 100 (≈ 210 µM) | 150 (≈ 315 µM) | 100 (≈ 210 µM) | 150 (≈ 315 µM) | 150 (≈ 315 µM) | 150 (≈ 315 µM) | 150 (≈ 315 µM) | 150 (≈ 315 µM) | 150 (≈ 315 µM) | 150 (≈ 315 µM) | 150 (≈ 315 µM) | 150 (≈ 315 µM) | 150 (≈ 315 µM) | MFC (Talaromyces funiculosus): 150 µg/mL (≈ 315 µM); MIC (Talaromyces funiculosus): 100 µg/mL (≈ 210 µM); MFC (Aspergillus ochraceus): 150 µg/mL (≈ 315 µM); MIC (Aspergillus ochraceus): 100 µg/mL (≈ 210 µM); logP [1]: 1.57; MFC (Aspergillus flavus): 150 µg/mL (≈ 315 µM); MIC (Aspergillus flavus): 100 µg/mL (≈ 210 µM)
COc1cc(Cc2n[nH]c(=S)n2-c2ccc(Cl)cc2)c(S(=O)(=O)N2CCOCC2)cc1OC | 150 (≈ 294 µM) | 100 (≈ 196 µM) | 100 (≈ 196 µM) | 100 (≈ 196 µM) | 150 (≈ 294 µM) | 150 (≈ 294 µM) | 150 (≈ 294 µM) | 100 (≈ 196 µM) | 150 (≈ 294 µM) | 100 (≈ 196 µM) | 150 (≈ 294 µM) | 150 (≈ 294 µM) | 150 (≈ 294 µM) | 150 (≈ 294 µM) | 150 (≈ 294 µM) | 150 (≈ 294 µM) | 150 (≈ 294 µM) | 150 (≈ 294 µM) | 150 (≈ 294 µM) | 100 (≈ 196 µM) | MFC (Talaromyces funiculosus): 150 µg/mL (≈ 294 µM); MIC (Talaromyces funiculosus): 100 µg/mL (≈ 196 µM); MFC (Aspergillus ochraceus): 150 µg/mL (≈ 294 µM); MIC (Aspergillus ochraceus): 100 µg/mL (≈ 196 µM); logP [1]: 2.25; MFC (Aspergillus flavus): 150 µg/mL (≈ 294 µM); MIC (Aspergillus flavus): 100 µg/mL (≈ 196 µM)
COc1cc(Cc2n[nH]c(=S)n2-c2ccccc2)c(S(=O)(=O)N(C)C)cc1OC | 100 (≈ 230 µM) | 50 (≈ 115 µM) | 100 (≈ 230 µM) | 100 (≈ 230 µM) | 150 (≈ 345 µM) | 150 (≈ 345 µM) | 150 (≈ 345 µM) | 100 (≈ 230 µM) | 150 (≈ 345 µM) | 100 (≈ 230 µM) | 150 (≈ 345 µM) | 150 (≈ 345 µM) | 150 (≈ 345 µM) | 100 (≈ 230 µM) | 150 (≈ 345 µM) | 150 (≈ 345 µM) | 150 (≈ 345 µM) | 150 (≈ 345 µM) | 150 (≈ 345 µM) | 100 (≈ 230 µM) | MFC (Talaromyces funiculosus): 100 µg/mL (≈ 230 µM); MIC (Talaromyces funiculosus): 100 µg/mL (≈ 230 µM); MFC (Aspergillus ochraceus): 150 µg/mL (≈ 345 µM); MIC (Aspergillus ochraceus): 100 µg/mL (≈ 230 µM); logP [1]: 1.72; MFC (Aspergillus flavus): 100 µg/mL (≈ 230 µM); MIC (Aspergillus flavus): 50 µg/mL (≈ 115 µM)
CN[C@@H]1[C@H](O[C@H]2[C@H](O[C@H]3[C@H](O)[C@@H](O)[C@H](N=C(N)N)[C@@H](O)[C@@H]3N=C(N)N)O[C@@H](C)[C@]2(O)C=O)O[C@@H](CO)[C@H](O)[C@H]1O [STREPTOMYCIN] | – | – | 100 (≈ 172 µM) | 50 (≈ 86 µM) | 100 (≈ 172 µM) | 50 (≈ 86 µM) | 150 (≈ 258 µM) | 100 (≈ 172 µM) | – | – | 150 (≈ 258 µM) | 100 (≈ 172 µM) | – | – | 150 (≈ 258 µM) | 100 (≈ 172 µM) | 100 (≈ 172 µM) | 150 (≈ 258 µM) | 100 (≈ 172 µM) | 50 (≈ 86 µM) | –
CCN(CC)S(=O)(=O)c1cc(OC)c(OC)cc1Cc1n[nH]c(=S)n1-c1ccc(Cl)cc1 | 100 (≈ 201 µM) | 50 (≈ 101 µM) | 100 (≈ 201 µM) | 100 (≈ 201 µM) | 150 (≈ 302 µM) | 150 (≈ 302 µM) | 150 (≈ 302 µM) | 100 (≈ 201 µM) | 150 (≈ 302 µM) | 100 (≈ 201 µM) | 150 (≈ 302 µM) | 150 (≈ 302 µM) | 150 (≈ 302 µM) | 100 (≈ 201 µM) | 150 (≈ 302 µM) | 150 (≈ 302 µM) | 150 (≈ 302 µM) | 150 (≈ 302 µM) | 150 (≈ 302 µM) | 150 (≈ 302 µM) | MFC (Talaromyces funiculosus): 150 µg/mL (≈ 302 µM); MIC (Talaromyces funiculosus): 100 µg/mL (≈ 201 µM); MFC (Aspergillus ochraceus): 150 µg/mL (≈ 302 µM); MIC (Aspergillus ochraceus): 100 µg/mL (≈ 201 µM); logP [1]: 3.15; MFC (Aspergillus flavus): 150 µg/mL (≈ 302 µM); MIC (Aspergillus flavus): 100 µg/mL (≈ 201 µM)
COc1cc(Cc2n[nH]c(=S)n2-c2ccc(Cl)cc2)c(S(=O)(=O)N2CCCCC2)cc1OC | 150 (≈ 295 µM) | 100 (≈ 196 µM) | 100 (≈ 196 µM) | 100 (≈ 196 µM) | 150 (≈ 295 µM) | 150 (≈ 295 µM) | 150 (≈ 295 µM) | 100 (≈ 196 µM) | 150 (≈ 295 µM) | 100 (≈ 196 µM) | 150 (≈ 295 µM) | 150 (≈ 295 µM) | 150 (≈ 295 µM) | 100 (≈ 196 µM) | 150 (≈ 295 µM) | 150 (≈ 295 µM) | 150 (≈ 295 µM) | 150 (≈ 295 µM) | 150 (≈ 295 µM) | 100 (≈ 196 µM) | MFC (Talaromyces funiculosus): 150 µg/mL (≈ 295 µM); MIC (Talaromyces funiculosus): 100 µg/mL (≈ 196 µM); MFC (Aspergillus ochraceus): 150 µg/mL (≈ 295 µM); MIC (Aspergillus ochraceus): 100 µg/mL (≈ 196 µM); logP [1]: 3.31; MFC (Aspergillus flavus): 150 µg/mL (≈ 295 µM); MIC (Aspergillus flavus): 100 µg/mL (≈ 196 µM)
